The values below come from ChEMBL document CHEMBL2406995, “Cytotoxic indole alkaloids from Tabernaemontana divaricata” (J Nat Prod, 2013).

A word on the IC50: it is the concentration at which inhibition is half-maximal.

Holding throughout (format): functional, cell-based
The test system of experiment [1] is SW480. Nature of the experiment: Cytotoxicity against human SW480 cells after 48 hrs by MTT assay. Particulars: SW480, 48 h. The essentials: (§1)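 Adherent cells grown in RPMI1640 or DMEM plus 10% FBS at 37 °C, 5% CO2. They were seeded in 96-well plates and left 12 h to adhere before dosing. MTT viability was used to plot growth curves, and IC50 was calculated by Reed and Muench's method.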
(Tetrazolium assays rely on reduction of a dye to a coloured formazan, in cell work by metabolically active cells.)

Experiment [2] relates to MCF7. Nature of the experiment: Cytotoxicity against human MCF7 cells after 48 hrs by MTT assay. As to conditions: MCF7, 48 h. The essentials: as §1
Experiment [3] concerns A549. The experiment is described as follows: Cytotoxicity against human A549 cells after 48 hrs by MTT assay. As to conditions: A549, 48 h. In outline: as §1
Experiment [4] is described as follows: Cytotoxicity against human […] cells after 48 hrs by MTT assay. In outline: as §1
Experiment [5] concerns HL-60. The experiment is described as follows: Cytotoxicity against human HL60 cells after 48 hrs by MTT assay. As to conditions: HL-60, 48 h. The essentials: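 Suspension (leukemia) cells seeded just before drug addition at an initial density of 1 × 10^5 cells/mL. They were grown in RPMI1640 or DMEM with 10% FBS, 5% CO2, 37 °C. Cells were exposed for 48 h to […], 0.32, 1.6, 8 and 40 μM in triplicate, with cisplatin as positive control. Viability was read by MTT and IC50 was derived by Reed and Muench's method.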

Structures are written as SMILES.

For `CC[C@H]1C[C@@H]2CN3CCc4c([nH]c5c([C@H]6C[C@H]7[C@]8(C(=O)OC)CO[C@H](N(C)[C@H]8Cc8c6[nH]c6ccccc86)[C@@]76O[C@@H]6C)c(OC)ccc45)[C@](C(=O)OC)(C2)[C@H]13`, the IC50 was 2.59 µM in experiment [1]; 3.1 µM in experiment [2]; 3.52 µM in experiment [3]; 3.41 µM in experiment [4]; 0.79 µM in experiment [5].
As to `CC[C@H]1C[C@H]2C[C@H]3c4[nH]c5ccc(OC)cc5c4CCN([C@@H]13)[C@@H]2CC(C)=O`, the IC50 in experiment [1] was 13 µM; in experiment [2] it was 13.2 µM; in experiment [3], 28.5 µM; in experiment [4], 14.8 µM; in experiment [5], 3.88 µM.
For `C/C=C1/CN(C)[C@H]2Cc3c([nH]c4ccccc34)[C@H](c3cc4[nH]c5c(c4cc3OC)CCN3C[C@H]4C[C@H](CC)[C@H]3[C@@]5(C(=O)OC)C4)C[C@H]1[C@]2(CO)C(=O)OC`, in that order: 16.5 µM, 13.3 µM, 16.5 µM, 9.86 µM and 2.35 µM.
For `C/C=C1/CN(C)[C@H]2Cc3c([nH]c4ccccc34)[C@H](c3cc4[nH]c5c(c4cc3OC)CCN3C[C@H]4C[C@H](CC)[C@H]3[C@H]5C4)C[C@H]1[C@]2(CO)C(=O)OC`, in that order: 13 µM, 13.2 µM, 28.5 µM, 14.8 µM and 3.88 µM.
On to `C/C=C1/CN(C)[C@H]2Cc3c([nH]c4ccccc34)[C@H](c3cc4c5c([nH]c4cc3OC)[C@]3(C(=O)OC)C[C@@H]4C[C@H](CC)[C@@H]3N(CC5)C4)C[C@H]1[C@]2(CO)C(=O)OC`, for which the IC50 in experiment [1] turned out to be 13.4 µM; in experiment [2] it was 12.6 µM; in experiment [3], 14.8 µM; in experiment [4], 12.3 µM; in experiment [5], 2.68 µM.
Consider `C/C=C1/CN(C)[C@H]2Cc3c([nH]c4ccccc34)[C@@H](c3c(O)ccc4c5c([nH]c34)[C@]3(C(=O)OC)C[C@H]4C[C@H](CC)[C@@H]3N(CC5)C4)C[C@@H]1[C@]2(CO)C(=O)OC`, for which the half-inhibitory concentration (IC50) in experiment [1] worked out at 2.72 µM; in experiment [2], 3.02 µM; in experiment [3] it was 9.4 µM; in experiment [4] it was 3.75 µM; in experiment [5], 2.9 µM.
In the same order, the values of `CC[C@@]12CC[C@@H]3N(C)c4ccc([C@@H]5[C@H]6O[C@H]6[C@@]6(CC)CC(C(=O)OC)=C7Nc8c(cc(O)c(OC)c8OC)[C@@]78CCN5[C@@H]68)cc4[C@@]34CCN(C[C@H]3O[C@H]31)[C@@H]24` [CONOFOLINE] are 13.7 µM, 14 µM, 10.3 µM, 10.3 µM and 0.8 µM.
In the case of `CC[C@@]12CC(C(=O)OC)=C3Nc4cc5c(cc4[C@@]34CCN(C[C@H]3O[C@H]31)[C@@H]24)[C@@H]1[C@H](O5)[C@@H](O)[C@@]2(CC)CC(C(=O)OC)=C3Nc4c(cc(O)c(OC)c4OC)[C@@]34CCN1[C@@H]24` [CONOPHYLLINE], the IC50 in experiment [1] was found to be 1.49 µM; in experiment [2], 1.02 µM; in experiment [3] it was 0.21 µM; in experiment [4] it was 0.35 µM; in experiment [5], 0.17 µM.
